{
  "source": "paper PMC3512081",
  "about": "(Journal of immunology (Baltimore, Md. : 1950), 2011)",
  "key": {"[1]": {"system": "WT and GFP-transduced Hela cells", "assay": "3H-L-tryptophan uptake by IDO negative Hela cells", "assay_type": "cell-based, human", "conditions": "for effect of excess unlabelled amino acid on 3H-tryptophan uptake: IDO negative Hela cells, high concentration (5mM glycine, histidine, glutamine)", "procedure,_shortened": "(§1)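 HeLa cells were used untreated, GFP-transduced, human-IDO lentivirus-transduced, or given 1000 U/ml IFNγ for 48 h, and assayed at 90-100% confluence. Preincubated 20-30 min in PBS or choline buffer (pH 7.4). 3H-L-tryptophan was added at 50 pmol/ml, with initial-rate uptake over 3 min at 37°C. Stopped with 20mM L-lysine in ice-cold PBS, then NaOH/SDS lysis and scintillation counting. Competitors: BCH, D/L-Met, 5mM histidine, glycine or glutamine, and titrations. Triplicates, normalized; Student's t-test.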"}, "[2]": {"system": "EG7 WT and GFP-transduced cells", "assay": "3H-L-tryptophan uptake by IDO negative EG7 cells", "assay_type": "cell-based, mouse", "procedure,_shortened": "(§2)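 EG7 mouse T lymphoma cells: wild-type, GFP-only lentivirus controls, or an IDO/GFP lentivirus-transduced clone. Cultured 48 h, washed, then held 20-30 min in PBS or sodium-free choline buffer (pH 7.4). 3H-L-tryptophan was added at 50 pmol/ml and incubated a fixed time at 37°C. Uptake was stopped by spinning cells through oil. Competitors: BCH, D- or L-Met titrations, glutamine. Duplicate samples. Ki fitted assuming one or two transport systems.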"}, "[3]": {"system": "IDO-transduced (C7) EG7 cells", "assay": "3H-L-tryptophan uptake by IDO positive EG7 cells", "assay_type": "cell-based, mouse", "conditions": "for tryptophan uptake maintained: 0.05mM, EG7-C7 cells, absence of BCH; for fold lower affinity of the additional transporter versus the first transporter: IDO positive C7 cells, equation based on two independent systems; for effect on tryptophan uptake, inhibitor alone: IDO positive cells", "procedure,_shortened": "as §2"}, "[4]": {"system": "IDO induced tryptophan transporter", "assay_type": "cell-based, human", "conditions": "for effect on tryptophan uptake in the presence of 2.5mM glutamine: IDO positive Hela cells, L-tryptophan at 2mM", "procedure,_shortened": "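IFN-γ-treated or human IDO-lentivirus-transduced Hela cells are grown 48h to 90-100% confluence, washed, then preincubated 20-30 min in PBS or choline buffer (pH 7.4). Add 3H-L-tryptophan at 50pmol/ml with competing amino acid and take uptake at 37°C under initial-rate conditions over 3 min. Stop with 20mM L-lysine in ice-cold PBS, lyse in 1% NaOH/0.1% SDS, and count by liquid scintillation.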"}, "[5]": {"system": "IDO-lentivirus transduced or IFN-γ treated Hela cells", "assay": "3H-L-tryptophan uptake by IDO positive Hela cells", "assay_type": "cell-based, human", "conditions": "for Ki: read-out: Ki for 3H-tryptophan uptake; for effect of excess unlabelled amino acid on 3H-tryptophan uptake: high concentration (5mM glycine, histidine, glutamine)", "procedure,_shortened": "as §1"}, "histidine uptake": {"system": "histidine uptake", "assay": "14C-histidine uptake", "assay_type": "cell-based", "conditions": "data not shown"}, "activated human T cells": {"system": "activated human T cells", "assay": "Tryptophan uptake by activated human T cells", "assay_type": "cell-based", "conditions": "preliminary data, not shown"}, "[6]": {"conditions": "WT and GFP-transduced Hela cells"}},
  "note": "Values joined by “and” are separate entries in the source; they are usually repeats but may differ in a detail not shown here. Identical values can stand only once. Like-named read-outs stand apart in the source and are kept apart here.",
  "data": [
    {"compound": "NC1(C(=O)O)CC2CCC1C2", "note": "(stereo not drawn) [BCH, 2-aminobicyclo-(2,2,1)-heptane-2-carboxylic acid]", "values": [
      {"measurement": "effect on 3H-tryptophan uptake", "setting": "[1]; [6]", "result": "strongly inhibited"},
      {"measurement": "Ki", "setting": "[1]; read-out: Ki for 3H-tryptophan uptake, control Hela cells", "result": 12, "unit": "µM"},
      {"measurement": "effect on transporter-mediated 3H-L-tryptophan uptake", "setting": "[2]; high concentrations, EG7-WT and GFP cells, sodium-free", "result": "completely abolished"},
      {"measurement": "effect on transporter-mediated 3H-L-tryptophan uptake", "setting": "[3]; high concentrations, IDO positive EG7 cells, sodium-free", "result": "completely abolished"},
      {"measurement": "effect on tryptophan uptake in the presence of 2.5mM glutamine", "setting": "[4]", "result": "no additional inhibition"},
      {"measurement": "Ki", "setting": "[5]; IDO transduced Hela cells", "result": "~300", "unit": "µM"},
      {"measurement": "Ki", "setting": "[5]; IFN-γ treated Hela cells", "result": "~600", "unit": "µM"}
    ]},
    {"compound": "CSCC[C@@H](N)C(=O)O", "note": "[D-Met, D-Methionine]", "values": [
      {"measurement": "effect on 3H-tryptophan uptake", "setting": "[1]; [6]", "result": "strongly inhibited"},
      {"measurement": "inhibition of tryptophan uptake", "setting": "[2]; 0.05mM, WT and GFP-expressing EG7 cells, absence of BCH", "result": "over 80%"},
      {"measurement": "tryptophan uptake maintained", "setting": "[3]", "result": "greater than 40%"},
      {"measurement": "fold higher Ki in IDO positive cells than IDO negative cells", "setting": "[3]; EG7 cells, single uptake system calculation", "result": "approximately 10 fold"},
      {"measurement": "fold lower affinity of the additional transporter versus the first transporter", "setting": "[3]", "result": 10, "unit": "fold"},
      {"measurement": "Ki", "setting": "[3]; read-out: Ki calculated based on a single tryptophan uptake system, IDO positive EG7 cells", "result": "100 to 300", "unit": "µM"}
    ]},
    {"compound": "N[C@H](Cc1c[nH]c2ccccc12)C(=O)O", "note": "[D-tryptophan]", "values": [
      {"measurement": "effect on tryptophan uptake in the presence of 2.5mM glutamine", "setting": "[4]", "result": "minimal inhibition"}
    ]},
    {"compound": "N[C@@H](Cc1ccc(O)c(O)c1)C(=O)O", "note": "[L-Dopa, L-3,4-dihydroxyphenylalanine]", "values": [
      {"measurement": "effect on tryptophan uptake in the presence of 2.5mM glutamine", "setting": "[4]", "result": "inhibited"}
    ]},
    {"compound": "CSCC[C@H](N)C(=O)O", "note": "[L-Met, L-methionine]", "values": [
      {"measurement": "effect on 3H-tryptophan uptake", "setting": "[1]; [6]", "result": "strongly inhibited"},
      {"measurement": "inhibition at 50 µM", "setting": "[2]; Mus musculus, EG7, read-out: inhibition of tryptophan uptake", "result": "> 80", "unit": "%"},
      {"measurement": "tryptophan uptake maintained", "setting": "[3]", "result": "greater than 40%"},
      {"measurement": "fold lower affinity of the additional transporter versus the first transporter", "setting": "[3]", "result": 10, "unit": "fold"}
    ]},
    {"compound": "CNC(C)(C)C(=O)O", "note": "[MeAIB, methyl-aminoisobutyric acid]", "values": [
      {"measurement": "effect on tryptophan uptake, inhibitor alone", "setting": "[3]; data not shown", "result": "minimal effect"}
    ]},
    {"compound": "CCN1C(=O)C=CC1=O", "note": "[NEM, N-ethyl maleimide]", "values": [
      {"measurement": "effect on tryptophan uptake, inhibitor alone", "setting": "[3]; data not shown", "result": "minimal effect"}
    ]},
    {"compound": "NC(=O)CC[C@H](N)C(=O)O", "note": "[glutamine]", "values": [
      {"measurement": "effect of excess unlabelled amino acid on 3H-tryptophan uptake", "setting": "[1]", "result": "completely inhibited"},
      {"measurement": "effect of glutamine alone on tryptophan uptake", "setting": "[1]; [6]", "result": "completely abolished"},
      {"measurement": "effect on uptake of 14C-histidine", "setting": "histidine uptake", "result": "inhibited"},
      {"measurement": "tryptophan uptake in the presence of glutamine", "setting": "[2]; WT and GFP-transduced EG7 cells, data not shown", "result": "inhibited"},
      {"measurement": "tryptophan uptake in the presence of glutamine", "setting": "[3]; murine EG7-IDO positive cells, data not shown", "result": "resistant to inhibition"},
      {"measurement": "sensitivity of tryptophan uptake to inhibition", "setting": "activated human T cells", "result": "highly sensitive to inhibition"},
      {"measurement": "tryptophan uptake maintained", "setting": "[5]; 5mM, IDO positive Hela cells", "result": "over 50%"},
      {"measurement": "fold increase in Ki for IDO positive cells compared with IDO negative controls", "setting": "[5]; Hela cells", "result": 10, "unit": "fold"},
      {"measurement": "effect of excess unlabelled amino acid on 3H-tryptophan uptake", "setting": "[5]; IDO positive Hela cells", "result": "a proportion of the tryptophan uptake was retained"}
    ]},
    {"compound": "NCC(=O)O", "note": "[glycine]", "values": [
      {"measurement": "effect of excess unlabelled amino acid on 3H-tryptophan uptake", "setting": "[1]", "result": "no effect"},
      {"measurement": "effect of excess unlabelled amino acid on 3H-tryptophan uptake", "setting": "[5]; IDO positive Hela cells", "result": "no effect"}
    ]},
    {"compound": "N[C@@H](Cc1c[nH]cn1)C(=O)O", "note": "[histidine]", "values": [
      {"measurement": "effect of excess unlabelled amino acid on 3H-tryptophan uptake", "setting": "[1]", "result": "completely inhibited"},
      {"measurement": "effect on uptake of 14C-histidine", "setting": "histidine uptake", "result": "inhibited"},
      {"measurement": "fold increase in Ki for IDO positive cells compared with IDO negative controls", "setting": "[5]; Hela cells", "result": 10, "unit": "fold"},
      {"measurement": "effect of excess unlabelled amino acid on 3H-tryptophan uptake", "setting": "[5]; IDO positive Hela cells", "result": "a proportion of the tryptophan uptake was retained"}
    ]},
    {"compound": "N[C@@H](Cc1ccccc1)C(=O)O", "note": "[phenylalanine]", "values": [
      {"measurement": "effect on tryptophan uptake in the presence of 2.5mM glutamine", "setting": "[4]", "result": "inhibited"},
      {"measurement": "inhibition of tryptophan uptake in the presence of glutamine", "setting": "[4]; IFN-γ-treated and IDO transduced Hela cells, 2.5mM glutamine", "result": "over 50%"}
    ]},
    {"compound": "N[C@@H](Cc1c[nH]c2ccccc12)C(=O)O", "note": "[tryptophan, L-tryptophan]", "values": [
      {"measurement": "effect of excess unlabelled amino acid on 3H-tryptophan uptake", "setting": "[1]", "result": "effectively competed"},
      {"measurement": "effect on uptake of 14C-histidine", "setting": "histidine uptake", "result": "inhibited"},
      {"measurement": "effect on tryptophan uptake in the presence of 2.5mM glutamine", "setting": "[4]", "result": "reduced to baseline"},
      {"measurement": "Ki", "setting": "[4]; read-out: Ki of the induced glutamine-resistant 3H-tryptophan transport, IDO positive tumor cells, 2.5mM glutamine", "result": "2300 to 4200 nM and 3000 nM"},
      {"measurement": "calculated Ki compared between cell types", "setting": "[5]; Hela cells, IDO positive versus IDO negative", "result": "almost identical"},
      {"measurement": "effect of excess unlabelled amino acid on 3H-tryptophan uptake", "setting": "[5]; IDO positive Hela cells", "result": "effectively competed"}
    ]},
    {"compound": "N[C@@H](Cc1ccc(O)cc1)C(=O)O", "note": "[tyrosine]", "values": [
      {"measurement": "effect on tryptophan uptake in the presence of 2.5mM glutamine", "setting": "[4]", "result": "little additional effect"}
    ]}
  ]
}
